For orientation: IC50 means the concentration that inhibits the measured activity by half.

The target in one data set is T1, Neuromedin-B receptor (Homo sapiens, UniProt P28336). The experiment in a line: Displacement of [125I]-(D-Tyr0)NMB from human neuromedin B receptor transfected in HEK293 cells. Type of data set: cell-based.
T1 sequence (P28336 whole entry): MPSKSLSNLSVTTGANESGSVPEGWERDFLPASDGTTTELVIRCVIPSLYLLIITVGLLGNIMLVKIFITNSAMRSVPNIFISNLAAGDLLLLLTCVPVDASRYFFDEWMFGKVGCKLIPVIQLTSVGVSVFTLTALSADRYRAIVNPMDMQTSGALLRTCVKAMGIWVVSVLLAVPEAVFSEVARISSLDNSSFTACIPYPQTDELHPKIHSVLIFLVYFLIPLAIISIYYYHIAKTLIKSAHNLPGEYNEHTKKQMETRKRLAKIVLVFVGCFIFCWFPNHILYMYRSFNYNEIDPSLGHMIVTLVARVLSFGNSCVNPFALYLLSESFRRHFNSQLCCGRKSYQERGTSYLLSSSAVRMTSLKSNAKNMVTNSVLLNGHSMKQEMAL
Conditions: not given
The essentials: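 Whole-cell competition binding used 1 × 10⁶ HEK293 cells stably transfected with hNMBR, with 150 pM ¹²⁵I-[D-Tyr0]NMB (2200 Ci/mmol), in DMEM for 1 h at room temperature. Bound ligand was separated by filtration and total bound counts were measured. Day-to-day standard error was <30%; well-to-well variability was <10%.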
In general terms: Loss of bound radioactivity is the signal in a displacement assay; it reports binding, not function.
For the compound `CCN1c2cc(C)ccc2NC2=C(C(=O)CC(C)(C)C2)C1c1c(F)cccc1Cl` (configuration not stated), the IC50 turned out to be 0.18 µM.

In turn, `Cc1ccc2c(c1)NC(c1ccccc1F)C1=C(CC(C)(C)CC1=O)N2` (configuration not stated) showed an IC50 of 1.3 µM.

`Cc1ccc2c(c1)NC(c1c(F)cccc1F)C1=C(CC(C)(C)CC1=O)N2` (configuration not stated) gave an IC50 of 2.5 µM.

`Cc1ccc2c(c1)NC(c1c(F)cccc1Cl)C1=C(CC(C)CC1=O)N2` (configuration not stated) registered an IC50 of 0.45 µM.

Take `Cc1ccc2c(c1)NC(c1c(F)cccc1C(F)(F)F)C1=C(CC3(CCCC3)CC1=O)N2` (configuration not stated): the IC50 is 0.54 µM.

As for `Cc1ccc2c(c1)NC(c1c(F)cccc1Cl)C1=C(CC(C)(C)CC1=O)N2C` (configuration not stated), the IC50 was found to be 10 µM.

With `Cc1ccc2c(c1)NC(c1c(F)cccc1Cl)C1=C(CC(c3ccc(N(C)C)cc3)CC1=O)N2` (configuration not stated), the IC50 was 5.4 µM.

`Cc1ccc2c(c1)NC(c1c(F)cccc1Cl)C1=C(CC(C)(C)CC1=O)N2` (configuration not stated) registered an IC50 of 0.3 µM.

`CC1(C)CC(=O)C2=C(C1)Nc1ccc(OC(F)(F)F)cc1NC2c1c(F)cccc1Cl` (configuration not stated) yielded an IC50 of 1.3 µM.

As for `COc1ccc(C2CC(=O)C3=C(C2)Nc2ccc(C)cc2NC3c2c(F)cccc2Cl)cc1` (configuration not stated), the IC50 was 2 µM.

In turn, `CSc1ccccc1C1Nc2cc(C)ccc2NC2=C1C(=O)CC(C)(C)C2` (configuration not stated) showed an IC50 of 0.2 µM.

With `Cc1ccc2c(c1)NC(c1c(F)cccc1Cl)C1=C(CCCC1=O)N2` (configuration not stated), the IC50 is 1.4 µM.

Take `Cc1ccc2c(c1)NC(c1ccccc1SC(F)(F)F)C1=C(CC3(CCCC3)CC1=O)N2` (configuration not stated): the IC50 was found to be 0.64 µM.

On to `COc1ccc2c(c1)NC(c1c(F)cccc1Cl)C1=C(CC(C)(C)CC1=O)N2` (configuration not stated), for which the IC50 turned out to be 2.2 µM.

Compound `CC1(C)CC(=O)C2=C(C1)Nc1ccc(O)cc1NC2c1c(F)cccc1Cl` (configuration not stated) had an IC50 of 10 µM.

On to `COc1ccccc1C1Nc2cc(C)ccc2NC2=C1C(=O)CC(C)(C)C2` (configuration not stated), for which the IC50 worked out at 1.1 µM.

As to `CCCCN1c2cc(C)ccc2NC2=C(C(=O)CC(C)(C)C2)C1c1c(F)cccc1Cl` (configuration not stated), the IC50 came out at 0.15 µM.

With `CSc1ccccc1C1Nc2cc(C)ccc2NC2=C1C(=O)CC1(CCCC1)C2` (configuration not stated), the IC50 amounted to 0.25 µM.

The compound `Cc1ccc2c(c1)NC(c1ccccc1)C1=C(CC(C)(C)CC1=O)N2` (configuration not stated) yielded an IC50 of 6.9 µM.

As for `Cc1ccc2c(c1)NC(c1ccccc1[N+](=O)[O-])C1=C(CC(C)(C)CC1=O)N2` (configuration not stated), the IC50 stood at 0.55 µM.

`Cc1ccc2c(c1)NC(c1c(F)cccc1Cl)C1=C(CC3(CCCC3)CC1=O)N2` (configuration not stated) showed an IC50 of 0.28 µM.

`CC1(C)CC(=O)C2=C(C1)Nc1ccc(C#N)cc1NC2c1c(F)cccc1Cl` (configuration not stated) came in with an IC50 of 1.3 µM.

Regarding `Cc1ccc2c(c1)NC(c1c(F)cccc1Cl)C1=C(CC(c3ccco3)CC1=O)N2` (configuration not stated), the IC50 was found to be 3 µM.

`Cc1ccc2c(c1)NC(c1ccccc1Cl)C1=C(CC3(CCCC3)CC1=O)N2` (configuration not stated): the IC50 came to 0.24 µM.

As to `CC1(C)CC(=O)C2=C(C1)Nc1ccc(C(N)=O)cc1NC2c1c(F)cccc1Cl` (configuration not stated), the 50% inhibitory concentration (IC50) is 10 µM.

For the compound `Cc1ccc2c(c1)NC(c1ccccc1C(F)(F)F)C1=C(CC(C)(C)CC1=O)N2` (configuration not stated), the IC50 amounted to 0.25 µM.

In the case of `Cc1ccc2c(c1)NC(c1c(F)cccc1Cl)C1=C(CCC1=O)N2` (configuration not stated), the IC50 came to 10 µM.

`Cc1ccc2c(c1)N(C)C(c1c(F)cccc1Cl)C1=C(CC(C)(C)CC1=O)N2` (configuration not stated) came in with a half-inhibitory concentration (IC50) of 0.17 µM.

For `CC1(C)CC(=O)C2=C(C1)Nc1ccc(C(=O)O)cc1NC2c1c(F)cccc1Cl` (configuration not stated), the IC50 was found to be 10 µM.

As to `Cc1ccc2c(c1)NC(c1c(F)cccc1Cl)C1=C(CC(C(C)C)CC1=O)N2` (configuration not stated), the IC50 stood at 0.81 µM.

`Cc1ccc2c(c1)NC(c1ccccc1Cl)C1=C(CC(C)(C)CC1=O)N2` (configuration not stated): the IC50 is 0.28 µM.

`CC1(C)CC(=O)C2=C(C1)Nc1ccc(Cl)cc1NC2c1c(F)cccc1Cl` (configuration not stated) gave an IC50 of 0.86 µM.

`CC1(C)CC(=O)C2=C(C1)Nc1ccc(C(F)(F)F)cc1NC2c1c(F)cccc1Cl` (configuration not stated) displayed an IC50 of 0.37 µM.

For `Cc1ccc2c(c1)NC(c1ccccc1C(F)(F)F)C1=C(CC3(CCCC3)CC1=O)N2` (single isomer, unassigned; (+)), the IC50 amounted to 0.03 µM.

In turn, `Cc1ccc2c(c1)NC(c1ccccc1C(F)(F)F)C1=C(CC3(CCCC3)CC1=O)N2` (single isomer, unassigned; (-)) registered an IC50 of more than 10 µM.

The compound `Cc1ccc2c(c1)NC(c1ccccc1C(F)(F)F)C1=C(CC3(CCCC3)CC1=O)N2` (stereo in doubt; 30) gave an IC50 of 0.096 µM.

In another data set the target is Gastrin-releasing peptide receptor (Homo sapiens, UniProt P30550). The data set can be described thus: Inhibition gastrin-releasing peptide receptor.
Chain of Gastrin-releasing peptide receptor (P30550 whole entry): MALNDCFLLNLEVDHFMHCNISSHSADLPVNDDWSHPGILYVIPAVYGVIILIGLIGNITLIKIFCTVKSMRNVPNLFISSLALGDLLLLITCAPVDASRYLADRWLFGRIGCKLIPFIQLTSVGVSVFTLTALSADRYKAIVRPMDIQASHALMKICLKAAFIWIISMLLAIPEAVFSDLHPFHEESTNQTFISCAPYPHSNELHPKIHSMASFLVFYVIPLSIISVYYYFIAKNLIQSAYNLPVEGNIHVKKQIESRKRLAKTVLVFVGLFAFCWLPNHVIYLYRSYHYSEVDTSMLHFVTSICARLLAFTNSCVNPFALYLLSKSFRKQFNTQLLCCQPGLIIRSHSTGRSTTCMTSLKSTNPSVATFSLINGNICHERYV
Conditions: not given
On to `Cc1ccc2c(c1)NC(c1c(F)cccc1Cl)C1=C(CC(C)(C)CC1=O)N2` (configuration not stated), for which the IC50 is more than 10 µM.

For a further data set, the system named is HEK293. The data set can be described thus: Cytotoxicity against HEK293 cells up to 30 uM after 72 hrs by alamar blue assay. Type of data set: cell-based. Particulars: human, hek293, 72 h. (In general: The colour change of resazurin is a common sign of viable cells or microbes.)
As for `Cc1ccc2c(c1)NC(c1ccccc1C(F)(F)F)C1=C(CC3(CCCC3)CC1=O)N2` (single isomer, unassigned; (+)), the Activity result is reported as “Non-toxic”.

The next data set relates to HeLa. The experiment in a line: Cytotoxicity against human HeLa cells up to 30 uM after 72 hrs by alamar blue assay. The class given is cell-based.
Conditions: not given
The essentials:
(§1)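 HeLa cells were seeded at 5k per well. Compounds were tested as a 9-point threefold dilution series, with triplicate readings at 0 and 72 h. At each time point Alamar Blue was added for 3 h at 37 °C and fluorescence was read. Relative growth was compared to a DMSO control well for each compound.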
In the case of `Cc1ccc2c(c1)NC(c1ccccc1C(F)(F)F)C1=C(CC3(CCCC3)CC1=O)N2` (single isomer, unassigned; (+)), the Activity result is “Non-toxic”.

The subject of another data set is HeLa. The data set can be described thus: Cytotoxicity against human HeLa cells after 72 hrs by alamar blue assay. The class given is cell-based.
Conditions: not given
The essentials:
as §1
On to `Cc1ccc2c(c1)NC(c1ccccc1C(F)(F)F)C1=C(CC3(CCCC3)CC1=O)N2` (single isomer, unassigned; (+)), for which the half-maximal inhibitory concentration (IC50) is more than 50 µM.

In another data set the target is T1, Neuromedin-B receptor. The experiment in a line: Antagonist activity at human neuromedin B receptor transfected in HEK293 cells assessed as inhibition of 1 nM neuromedin B-induced myo-[3H]inositol phosphate accumulation after 60 mins by scintillation proximity assay. Type of data set: functional, cell-based.
Conditions: not given
The essentials:
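hNMBR-transfected HEK293 cells (2.5 × 10⁴ per well) were labelled overnight at 37 °C with myo-[³H]inositol in inositol-free DMEM with 25 mM Hepes and 10% dialyzed FBS. Compounds were added in inositol-free DMEM with 0.3% BSA and 10 mM LiCl for 60 min at 37 °C. Cells were lysed in 20 mM formic acid (2 h, 4 °C), and inositol phosphates were captured on RNA-binding SPA beads for 30 min.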
In general terms: SPA uses beads or plates that emit light when radiolabelled molecules are held near them.
For the compound `Cc1ccc2c(c1)NC(c1c(F)cccc1Cl)C1=C(CC(C)(C)CC1=O)N2` (configuration not stated), the IC50 was found to be 5.5 µM.

In the case of `Cc1ccc2c(c1)NC(c1ccccc1C(F)(F)F)C1=C(CC3(CCCC3)CC1=O)N2` (single isomer, unassigned; (+)), the IC50 was determined as 0.58 µM.

Values taken from ChEMBL document CHEMBL1152392, “Discovery and optimization of a novel Neuromedin B receptor antagonist” (Bioorg Med Chem Lett, 2009).
